Published values from different studies.
Lines come from different studies, so protocols differ.
Target: Maternal embryonic leucine zipper kinase (MELK, Homo sapiens, UniProt Q14680)

C[C@@H]1CCN(c2nccc(-c3cnn4ncccc34)n2)C1 — remaining binding (binding; 1 µM): 48%
CNC(=O)[C@@H]1CC[C@@H](n2c(-c3ccc4cnccc4c3)nc3ccc(C(=O)NCc4cccc(C(N)=O)c4)cc32)C1 — remaining binding (binding, competition with immobilised ligand; 1 µM): 78%
CCC(=O)N[C@@H]1CC[C@H](C(=O)N(C)c2ccc(-c3nc4ccccc4o3)cc2)C1 — remaining binding (cell-free assay, competition with immobilised ligand; 1 µM): 100%
N[C@H]1CCN(c2nccc(-c3cnn4ncccc34)n2)C1 — remaining binding (binding; 1 µM): 69%
O=C(c1ccc(Nc2ncc(Cl)c(-c3ccc(Cl)s3)n2)cc1)N1CCC(N2CCCC2)CC1 — remaining binding (binding, competition with immobilised ligand; 1 µM): 54%
CN(C)c1nccc(-c2cnn3ncccc23)n1 — remaining binding (binding; 1 µM): 71%
Cc1c(NC(=O)c2cc(C(N)=O)nc3cc(F)ccc23)c(C(F)(F)F)nn1Cc1ccc(C#N)cc1 — remaining binding (cell-free assay, competition with immobilised ligand; 1 µM): 90%
CN(C)c1ncc(F)c(-c2cnn3ncccc23)n1 — remaining binding (binding; 1 µM): 79%
c1cncc(-c2cccc(Nc3nccc(NC4CCCCC4)n3)c2)c1 — remaining binding (binding, competition with immobilised ligand; 10 µM): 84%
CN([C@@H]1CCc2c(CC(=O)O)c3cc(S(C)(=O)=O)ccc3n2C1)S(=O)(=O)c1ccc(F)cc1 — remaining binding (cell-free assay, competition with immobilised ligand; 1 µM): 84%
CC1CCCN1c1nccc(-c2cnn3ncccc23)n1 (stereo not shown) — remaining binding (binding; 1 µM): 97%
COc1cnc(Nc2cccc(S(N)(=O)=O)c2)nc1N1CCN(c2ccccc2)C(=O)C1 — remaining binding (binding, competition with immobilised ligand; 1 µM): 100%
O=C(Nc1c[nH]nc1C(=O)NC1CCNCC1)c1cc(F)cc(F)c1 — remaining binding (binding, competition with immobilised ligand; 1 µM): 82%
CN(c1ccnc(CNc2nc(Nc3ccc4c(c3)CC(=O)N4)ncc2C(F)(F)F)n1)S(C)(=O)=O — remaining binding (cell-free assay, competition with immobilised ligand; 1 µM): 40%
O=C(NCCCN1CCOCC1)c1ccc(Nc2ncc(Cl)c(-c3ccc(Cl)s3)n2)cc1 — remaining binding (binding, competition with immobilised ligand; 1 µM): 69%
CC1=C(C#N)[C@@H](c2ccc3[nH]nc(C)c3c2)C(C#N)=C(c2ccc(Cl)cc2)N1 — remaining binding (cell-free assay, competition with immobilised ligand; 1 µM): 100%
CN(c1nccc(-c2cnn3ncccc23)n1)C1CC1 — remaining binding (binding; 1 µM): 73%
C[C@@H](c1ccc(-n2cnc3c(N)ncnc32)cc1)N1CCc2nn(C)c(Cc3ccccc3)c2C1=O — remaining binding (binding, competition with immobilised ligand; 0.1 µM): 93%
CNC(=O)Nc1ccc2c(c1)CC[C@@]21OC(=O)N(CC(=O)N(Cc2ccc(F)cc2)[C@@H](C)C(F)(F)F)C1=O — remaining binding (cell-free assay, competition with immobilised ligand; 1 µM): 91%
COc1ncc2cc3ccccc3nc2c1C#N — remaining binding (cell-free assay, competition with immobilised ligand; 5 µM): 83%
O=C(NCCCN1CCOCC1)c1ccc(Nc2nccc(-c3cc4ccccc4s3)n2)cc1 — remaining binding (binding, competition with immobilised ligand; 1 µM): 100%
COc1ccc2c(c1)O[C@@H](c1ccc(OC)c(OC)c1)C[C@H]2NC(=O)C1(c2ccc3c(c2)OC(F)(F)O3)CC1 — remaining binding (cell-free assay, competition with immobilised ligand; 1 µM): 65%
